These results are taken from article PMC10008514 (Chemical communications (Cambridge, England), 2023).

One data set in a line: Reactivity with DTNB. The data set is classed as physicochemical. The conditions noted are these: compound:DTNB 1:10, incubation 90 min, absorbance 412 nm.
Data set [1] is described as follows: Reaction with L-cysteine methyl ester. The data set is classed as physicochemical. As to conditions: equimolar 13, 24 h, 10% acetonitrile 90% water, pH 7.4, 1.25 mM. The procedure, abridged:
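Test compound and L-cysteine methyl ester were mixed in equimolar amounts at a final concentration of 1.25 mM. The solvent was 10% acetonitrile and 90% water at pH 7.4. The mixture was incubated for 24 h before analysis.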

A further data set addresses hCAII. The conditions noted are these: read-out: Ki hCAII; reported inhibitor; cited from earlier work.
In data set [2] the target is T1, matrix metalloproteinase-2 (MMP-2) (Homo sapiens, UniProt P08253).
T1 sequence (P08253 110-660): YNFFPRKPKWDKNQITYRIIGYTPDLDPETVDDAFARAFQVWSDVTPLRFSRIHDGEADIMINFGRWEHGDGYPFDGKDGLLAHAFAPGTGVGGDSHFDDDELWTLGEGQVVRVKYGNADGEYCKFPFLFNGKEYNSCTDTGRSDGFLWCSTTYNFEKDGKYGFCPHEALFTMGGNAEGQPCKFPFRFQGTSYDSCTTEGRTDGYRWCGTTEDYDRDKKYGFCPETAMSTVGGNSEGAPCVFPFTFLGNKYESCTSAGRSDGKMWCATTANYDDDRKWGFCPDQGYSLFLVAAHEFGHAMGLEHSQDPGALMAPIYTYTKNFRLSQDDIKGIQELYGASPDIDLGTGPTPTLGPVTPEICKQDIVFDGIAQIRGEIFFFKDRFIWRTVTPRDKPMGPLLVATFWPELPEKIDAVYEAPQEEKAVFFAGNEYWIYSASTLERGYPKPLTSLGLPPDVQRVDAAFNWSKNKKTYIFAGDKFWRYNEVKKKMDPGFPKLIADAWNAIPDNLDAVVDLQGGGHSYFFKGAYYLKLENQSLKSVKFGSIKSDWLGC
The experiment in a line: MMP-2 inhibition assay. The data set is classed as biochemical.

The target of data set [3] is human carbonic anhydrase II (hCAII) (Homo sapiens, UniProt P00918). In words: hCAII inhibition assay. The data set is classed as biochemical.

The Ki is the equilibrium dissociation constant of an inhibitor or competing ligand from its target. One may read the IC50 as the concentration that inhibits the measured activity by half.

Entries after “also recorded” stand apart in the source; their conditions may differ. Read-outs that look alike come from different tables or passages of the source.

Regarding `C[C@H](CS)C(=O)N1CCC[C@H]1C(=O)O` [Compound 12, captopril], the “Percent reactivity (conversion) with DTNB” value (from here on “Percent reactivity”) in the data set “Reactivity with DTNB” was “essentially quantitative conversion; also recorded: essential quantitative disulfide formation”.
As for `Oc1ccccc1S` [Compound 11, 2-mercaptophenol, reference compound], the “Reactivity with L-cysteine methyl ester (13), disulfide formation by HPLC” value (“Reactivity with L-cysteine methyl ester” for short) in data set [1] is given as “generate disulfide products with 13”. Moreover, the inhibitory constant (Ki) on hCAII is 0.63 µM. For the same compound, the concentration for half-maximal inhibition (IC50) was above 200 µM in data set [2] and 19.4 ± 5.15 µM in data set [3]. The “Percent reactivity” value in the data set “Reactivity with DTNB” is recorded as “essentially quantitative conversion; also recorded: essential quantitative disulfide formation”.
`S=C1Cc2ccccc2N1` [Compound 5, 2-indolinethione]: in data set [1], the “Reactivity with L-cysteine methyl ester” value was “stable in the presence of 13”. Further, the concentration for half-maximal inhibition (IC50) in data set [2] was found to be 76.6 ± 4.26 µM; in data set [3], 3.42 ± 0.34 µM.
For the compound `S=c1[nH]c2ccccc2o1` [Compound 1, benzo[d]oxazole-2-(3H)-thione], in data set [1], the “Reactivity with L-cysteine methyl ester” value is on record as “most stable compounds”. Also, on hCAII, the Ki is 0.97 µM. In addition, the IC50 in data set [2] (read-out: IC50 MMP-2, ± 95% confidence interval) was above 200 µM; in data set [3] (read-out: IC50 hCAII, ± 95% confidence interval), above 200 µM. Besides, in data set [3] (± 95% confidence interval), the “IC50 hCAII” value is listed as “not active”. In “Reactivity with DTNB”, the “Percent reactivity” value is reported as “most stable compounds”.
